From ChEMBL document CHEMBL1127797, “Synthesis of oxadiazolidinedione derivatives as quisqualic acid analogues and their evaluation at a quisqualate-sensitized site in the rat hippocampus” (J Med Chem, 1994) come the findings set out here.

Conditions in all cases: pyramidal neuron
A short description of experiment [1]: Sensitization of CA1 pyramidal neurons to depolarizations by L-AP6 before exposure to quisqualic acid. The format is functional, cell-based, Rattus norvegicus. In short, it runs like this: (§1)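 Rat (male Sprague-Dawley, 25-60 days) hippocampal slices, submerged, 34 °C, 95% O2/5% CO2; Schaffer collateral stimulation with stratum radiatum CA1 field potential recording. L-AP6 IC50 for 50% inhibition of peak amplitude interpolated from concentration-response curves, mean of four experiments; determined before and after slice exposure to sensitizing agent in place of quisqualic acid, then after 2 mM L-α-AA reversal.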

Experiment [2] is described as follows: Ability to directly depolarize CA1 pyramidal neurons of rat hyppocampal slices after exposure to quisqualic acid. The format is functional, cell-based. In a few lines: (§2)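 Transverse hippocampal slices (500 μM as printed) from 25-60 day old male Sprague-Dawley rats, preincubated 20-30 min in high Mg2+/low Ca2+ medium, held at 28 °C. Submerged in microperfusion chamber at 34 °C, 95% O2/5% CO2. Schaffer collateral stimulation, stratum radiatum recording of peak field potential amplitude. IC50 (50% inhibition) interpolated from concentration-response data, mean of four experiments; measured before and after 5 min 20 μM quisqualic acid, then after 10 min 2 mM L-α-AA reversal.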

Experiment [3] can be described thus: Ability to directly depolarize CA1 pyramidal neurons of rat hyppocampal slices before exposure to quisqualic acid. Format: functional, cell-based. In short, it runs like this: as §2
Experiment [4] can be described thus: Ability to directly depolarize CA1 pyramidal neurons of rat hyppocampal slices after reversal with L-alpha-AA. Format: functional, cell-based. In short, it runs like this: as §2
Experiment [5] is described as follows: Sensitization of CA1 pyramidal neurons to depolarizations by L-AP6 after reversal with L-alpha-AA. Format: functional, cell-based, Rattus norvegicus. In short, it runs like this: as §1
Experiment [6] in a line: Sensitization of CA1 pyramidal neurons to depolarizations by L-AP6 after exposure to quisqualic acid. Format: functional, cell-based, Rattus norvegicus.
Experiment [7] is described as follows: ability to directly depolarize CA1 pyramidal neurons of rat hyppocampal slices before exposure to quisqualic acid. Format: functional, cell-based. In a few lines: (§3)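 Transverse hippocampal slices from 25-60 day old male Sprague-Dawley rats, preincubated 20-30 min in high Mg2+/low Ca2+ medium. Submerged at 34 °C under 95% O2/5% CO2. Schaffer collaterals stimulated; field potential peak amplitude recorded in CA1 stratum radiatum. Concentration-response curves run before, after 5 min 20 μM quisqualic acid, and after 10 min 2 mM L-α-AA reversal. IC50 interpolated; mean of four experiments.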

The nature of experiment [8]: sensitization of CA1 pyramidal neurons to depolarizations by L-AP6 before exposure to quisqualic acid. Format: functional, cell-based, Rattus norvegicus. In short, it runs like this:
(§4)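 Male Sprague-Dawley rat (25-60 day) hippocampal slices were perfused at 34 °C. Schaffer collaterals were stimulated with field potential recording in CA1 stratum radiatum. L-AP6 concentration-response curves were run before and after exposure to test compound substituted for quisqualic acid, then after 10 min 2 mM L-α-AA. IC50 for 50% peak-amplitude inhibition was interpolated.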

A short description of experiment [9]: sensitization of CA1 pyramidal neurons to depolarizations by L-AP6 after reversal with L-alpha-AA. Format: functional, cell-based, Rattus norvegicus. In a few lines:
as §4

The nature of experiment [10]: ability to directly depolarize CA1 pyramidal neurons of rat hyppocampal slices after exposure to quisqualic acid. The format is functional, cell-based. In a few lines:
as §3

Experiment [11] is described as follows: sensitization of CA1 pyramidal neurons to depolarizations by L-AP6 after exposure to quisqualic acid. The format is functional, cell-based, Rattus norvegicus. In a few lines: as §4
A short description of experiment [12]: ability to directly depolarize CA1 pyramidal neurons of rat hyppocampal slices after reversal with L-alpha-AA. The format is functional, cell-based. In short, it runs like this: as §3
Experiment [13] can be described thus: sensitization of CA1 pyramidal neurons by 2 to depolarizations by L-AP4, L-AP5 and L-AP6 after reversal with L-alpha-AA. Format: functional, cell-based, Rattus norvegicus. In a few lines: (§5)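 Rat hippocampal slices were submerged at 34 °C under 95% O2/5% CO2. Stimulating and recording electrodes sat in CA1 stratum radiatum to record extracellular synaptic field potentials. IC50 of L-AP4, L-AP5 and L-AP6 was measured three times: before, after 20 min exposure to 20 mM test compound in place of quisqualic acid, and after 20 min 2 mM L-α-AA.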

The nature of experiment [14]: sensitization of CA1 pyramidal neurons by 2 to depolarizations by L-AP4,L-AP5 and L-AP6 after exposure to quisqualic acid. The format is functional, cell-based, Rattus norvegicus. In a few lines: as §5
A short description of experiment [15]: sensitization of CA1 pyramidal neurons by 2 to depolarizations by L-AP4, L-AP5 and L-AP6 before exposure to quisqualic acid. Format: functional, cell-based, Rattus norvegicus. In a few lines:
as §5

One may read the IC50 as the concentration at which inhibition is half-maximal. Consider `O=C(O)[C@@H]1C[C@@H](n2oc(=O)[nH]c2=O)CN1`, for which the IC50 in [1] was greater than 10000 µM; in experiment [2], 530 µM; in [3] it was 1000 µM; in [4], 1100 µM; in experiment [5] it was greater than 10000 µM; in experiment [6], 780 µM.

In the case of `N[C@@H](CCn1oc(=O)[nH]c1=O)C(=O)O`, the IC50 amounted to 9.8 µM in experiment [7]; 11000 µM in experiment [8]; 12000 µM in [9]; 5.5 µM in experiment [10]; 170 µM in experiment [11]; 20 µM in experiment [12].

Turning to `NC(CCCP(=O)(O)O)C(=O)O` (centres undefined), the IC50 was determined as 2200 µM in experiment [13], 310 µM in experiment [14] and 2300 µM in experiment [15].

On to `N[C@@H](CCP(=O)(O)O)C(=O)O`, for which the IC50 amounted to 1700 µM in experiment [13], 260 µM in [14] and 1500 µM in [15].

On to `O=C(O)CCn1oc(=O)[nH]c1=O`, for which the IC50 in [1], in experiment [2], in experiment [3] and in [6] was greater than 10000 µM throughout.

With `N[C@@H](Cn1oc(=O)[nH]c1=O)C(=O)O` [QUISQUALATE], the IC50 in [7] is 7 µM; in experiment [8], greater than 10000 µM; in experiment [9], 1900 µM; in [10] it was 4 µM; in experiment [11] it was 40 µM; in experiment [12], 26 µM.

With `NC(CCCCP(=O)(O)O)C(=O)O` (centres undefined), the IC50 in experiment [13] is 12000 µM; in experiment [11], 170 µM; in experiment [15] it was 11000 µM.

In the case of `NCCn1oc(=O)[nH]c1=O`, the IC50 in experiment [1] is greater than 10000 µM; in experiment [2] it was 3800 µM; in experiment [3] it was 5400 µM; in [6] it was greater than 10000 µM.

For the compound `O=C(O)[C@@H]1C[C@H](n2oc(=O)[nH]c2=O)CN1`, the half-inhibitory concentration (IC50) in [1] is greater than 10000 µM; in [2] it was 14 µM; in experiment [3], 15 µM; in experiment [6], greater than 10000 µM.
